According to ChEMBL document CHEMBL1811866, “Design, synthesis, and biological evaluation of abiotic, non-lactone modulators of LuxR-type quorum sensing” (Bioorg Med Chem, 2011):

Assays:
Format in all cases: functional
[1] = target: T1, Transcriptional activator protein TraR (Agrobacterium tumefaciens) (UniProt P33905); test: Antagonist activity at Agrobacterium tumefaciens WCF (pCF372) TraR assessed as inhibition of OOHL-induced quorum sensing activation at 10 uM relative to untreated control
T1 sequence (whole entry): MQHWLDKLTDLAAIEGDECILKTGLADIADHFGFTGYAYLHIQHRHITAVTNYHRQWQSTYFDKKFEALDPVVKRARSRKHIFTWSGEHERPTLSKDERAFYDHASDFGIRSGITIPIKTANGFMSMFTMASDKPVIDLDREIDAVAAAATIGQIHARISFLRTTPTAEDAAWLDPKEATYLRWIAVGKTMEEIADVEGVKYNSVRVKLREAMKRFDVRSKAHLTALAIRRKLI

[2] = target: T2, Transcriptional activator protein LasR (Pseudomonas aeruginosa (strain ATCC 15692 / PAO1 / 1C / PRS 101 / LMG12228)) (UniProt P25084); test: Agonist activity at Pseudomonas aeruginosa PAO1 MW1 (pUM15) LasR assessed as activation of quorum sensing at 10 uM relative to N-(3-oxo)-dodecanoyl HL
T2 sequence (whole entry): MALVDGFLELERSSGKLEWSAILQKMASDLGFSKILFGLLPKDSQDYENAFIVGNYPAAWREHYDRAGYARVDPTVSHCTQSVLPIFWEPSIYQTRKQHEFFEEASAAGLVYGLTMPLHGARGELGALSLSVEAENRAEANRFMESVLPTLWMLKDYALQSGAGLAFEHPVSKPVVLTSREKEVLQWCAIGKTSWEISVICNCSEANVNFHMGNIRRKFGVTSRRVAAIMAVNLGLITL
Method in brief: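 P. aeruginosa PAO1 MW1 grown overnight at 30 °C in LB/MOPS pH 7 with carbenicillin (300 µg/mL). Subcultured 1:10 at 37 °C to OD 0.25–0.30 and plated with compound only, no native ligand. Incubated with shaking at 37 °C for 8 h. OD and fluorescence then read.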

[3] = target: T3, Transcriptional activator protein LuxR (Aliivibrio fischeri) (UniProt P12746); test: Antagonist activity at Vibrio fischeri ESI 114 (delta-LuxI) LuxR assessed as inhibition of OHHL-induced quorum sensing activation at 10 uM relative to untreated control
T3 sequence (whole entry): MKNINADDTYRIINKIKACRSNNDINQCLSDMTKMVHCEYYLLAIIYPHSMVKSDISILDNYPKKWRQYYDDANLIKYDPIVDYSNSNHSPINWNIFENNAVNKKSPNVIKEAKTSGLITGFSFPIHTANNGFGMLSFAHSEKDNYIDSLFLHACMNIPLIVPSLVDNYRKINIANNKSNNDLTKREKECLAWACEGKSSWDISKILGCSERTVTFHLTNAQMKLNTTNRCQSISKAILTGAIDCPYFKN
Method in brief: (§1)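 LuxR reporter in V. fischeri ESI 114 (Δ-LuxI), compounds screened at 10 μM in triplicate. For inhibition, cells challenged with 2 μM OHHL. Agonism normalized to native ligand at 100 μM. Negative controls with no ligand subtracted as background.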

[4] = target: T3, Transcriptional activator protein LuxR (Aliivibrio fischeri); test: Agonist activity at Vibrio fischeri ESI 114 (delta-LuxI) LuxR assessed as activation of quorum sensing at 10 uM relative to OHHL; method in brief: as §1
[5] = target: T1, Transcriptional activator protein TraR (Agrobacterium tumefaciens); test: Agonist activity at Agrobacterium tumefaciens WCF (pCF372) TraR assessed as activation of quorum sensing at 10 uM relative to OOHL
[6] = target: T2, Transcriptional activator protein LasR (Pseudomonas aeruginosa (strain ATCC 15692 / PAO1 / 1C / PRS 101 / LMG12228)); test: Antagonist activity at Pseudomonas aeruginosa PAO1 MW1 (pUM15) LasR assessed as inhibition of N-(3-oxo)-dodecanoyl HL-induced quorum sensing activation at 10 uM relative to untreated control
Method in brief: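 P. aeruginosa PAO1 MW1 colony grown overnight at 30 °C in LB with MOPS at pH 7 plus carbenicillin (300 µg/mL). Diluted 1:10 and shaken at 37 °C to OD 0.25–0.30. OdDHL added to the subculture at 1 μM final, then plated with test compound. Plates shaken at 37 °C for 8 h, then optical density and fluorescence read.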

[7] = test system: Escherichia coli DH5[alpha]; test: Agonist activity at Escherichia coli DH5alpha (pJN105L + pSC11) LasR assessed as activation of quorum sensing at 10 uM relative to N-(3-oxo)-dodecanoyl HL
[8] = test system: Escherichia coli DH5[alpha]; test: Antagonist activity at Escherichia coli DH5alpha (pJN105L + pSC11) LasR assessed as inhibition of N-(3-oxo)-dodecanoyl HL-induced quorum sensing activation at 10 uM relative to untreated control

| inhibition [1] | Activity [2] | inhibition [3] | Activity [4] | Activity [5] | inhibition [6] | SMILES | Activity [7] | inhibition [8] |
| --- | --- | --- | --- | --- | --- | --- | --- | --- |
|  | 1% | 0% | 0% |  | 0% | O=C(Cc1cccc([N+](=O)[O-])c1)Nc1ccccc1 | 0% | 12% |
|  | 0% | 18% | 3% |  | -1% | COc1ccc(CC(=O)NC2CCCC2)cc1 | 6% | 24% |
|  | 0% | 19% | 0% |  | 1% | O=C(Cc1ccccc1)NC1CCCC1 | 0% | 11% |
|  | 0% | 62% | 33% |  | -5% | O=C(Cc1cccc([N+](=O)[O-])c1)NC1CCCC1 | 0% | 29% |
|  | 0% | 35% | 0% |  |  | O=C(Cc1ccc(Br)cc1)NC1CCCC1 | 0% | 11% |
| -6% | 0% | 44% | 2% | 0% | 17% | CCCCCCCCCC(=O)CC(=O)NCc1cccc([N+](=O)[O-])c1 | 0% | 41% |
|  | 0% | 89% | 0% |  |  | CCOC(=O)CNC(=O)CCc1cccc(I)c1 | 0% | 38% |
|  | 1% | 17% | 5% |  |  | O=C(Cc1ccc(-c2ccccc2)cc1)NC1CCCC1 | 0% | 4% |
|  | 0% | 15% | 0% |  | -10% | CCOC(=O)CNC(=O)Cc1ccccc1 | 0% | 38% |
|  | 2% | 25% | 4% |  | -10% | O=C(CCCc1c[nH]c2ccccc12)NC1CCCC1 | 0% | 20% |
|  | 0% | 19% | 0% |  |  | CCOC(=O)CNC(=O)Cc1cccc([N+](=O)[O-])c1 | 93% | 41% |

Further lines, the compound ahead of its results:

| SMILES | inhibition [1] | Activity [2] | inhibition [3] | Activity [4] | Activity [5] | inhibition [6] | Activity [7] | inhibition [8] |
| --- | --- | --- | --- | --- | --- | --- | --- | --- |
| CCCCCCCCCC(=O)CC(=O)NCc1ccc(OC)cc1 | -8% | 1% | 15% | 2% | 0% | 38% | 73% |  |
| CCCCCCCCCC(=O)CC(=O)Nc1ccccc1 |  | 1% | 12% | 2% | 1% | 29% | 3% | 54% |
| CCOC(=O)CNC(=O)Cc1ccc(Br)cc1 |  | 0% | 14% | 0% |  |  | 0% | 33% |
| CCCCCCCCCC(=O)CC(=O)NCCC(c1ccccc1)c1ccccc1 | -6% | 0% |  | 6% | -1% | 8% | 0% | 17% |
| O=C(Cc1ccc(Br)cc1)Nc1ccccc1 |  | 0% | 1% | 0% |  | 12% | 3% | 20% |
| CCCCCCCCCC(=O)Nc1ccccc1 |  | 0% | 2% | 7% |  | 5% | 3% | 20% |
| CCCCCCCCCC(=O)CC(=O)NCc1ccccc1F |  | 0% |  | 2% | -1% | 13% | 0% | 38% |
| CCCCCCCCCC(=O)CC(=O)NCC(=O)OCC | -3% | 12% |  | 8% | 2% | 11% | 51% |  |
| CCOC(=O)CNC(=O)CCc1ccc(Cl)cc1 |  | 0% | 14% | 0% |  | -5% | 0% | 38% |
| CCCCCCCCCC(=O)CC(=O)NCCC1=CCCCC1 |  | 4% | 35% | 3% | -1% | -7% | 0% | 10% |
| CCCCCCCCCC(=O)CC(=O)NCc1ccc(OC)c(OC)c1 | -10% | 0% |  | 1% | 0% | 9% | 1% | 13% |
| CCCCCCCCCC(=O)CC(=O)Nc1cc(-c2ccc(Cl)cc2)nn1C |  | 0% | 2% | 3% | -2% | 0% | 0% | 0% |
| CCOC(=O)CNC(=O)Cc1ccc(SC(F)(F)F)cc1 |  | 0% | 43% | 0% |  |  | 0% | 33% |
| CCCCCCCCCC(=O)CC(=O)NC1CCCC1 | -3% | 54% | 89% | 4% | -1% | -1% | 84% |  |
| CCCCCCCCCC(=O)CC(=O)NCc1ccco1 | 1% | 0% | -4% | 4% | -1% | 26% | 0% | 0% |
| CCCCCCCCCC(=O)CC(=O)N[C@@H](C)C(=O)OC | -4% | 0% | 24% | 4% | 0% | 23% | 2% | -4% |
| CCCCCCCCCC(=O)CC(=O)NCc1ccc(F)cc1 |  | 0% |  | 1% | 0% | 13% | 0% | 13% |
| CCCCCCCCCC(=O)CC(=O)NCCc1ccccc1 | -4% | 0% | 7% | 1% | 0% | 5% | 0% | -4% |
| CCCCCCCCCC(=O)CC(=O)NCc1cc(F)cc(F)c1 | -10% | 0% |  | 3% | -1% | 16% | 0% | 22% |
| CCOC(=O)CNC(=O)CCc1ccc(OC)cc1 |  | 0% | 40% | 0% |  | -6% | 0% | 36% |
| CCCCCCCCCC(=O)CC(=O)NCc1c(F)cccc1F |  | 0% |  | 5% | -1% | 5% | 1% | 13% |
